Shown are actives, neighbours in structure and some others; about 2.2% of the full set was active somewhere.
IMP-1 inhibitor = blocks Pseudomonas aeruginosa IMP-1 metallo-beta-lactamase; 290,000 tested, 0.45% active; purified IMP-1, nitrocefin hydrolysis, epi-absorbance fluorescence; AID 1556; inhibition, % at 5.6 µM;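 active means inhibition above the mean plus 3 SD of all compounds in the same screening run, cut at about 4.5% in these data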
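System – purified recombinant IMP-1 beta-lactamase · Input – IMP-1 dispensed at 0.2 nM · Timing – 15 min preincubation plus 25 min reaction at 25 °C · Signal – Epi-absorbance fluorescence, 480 nm excitation, 530 nm emission · Measure – percent IMP-1 inhibition derived from blank-referenced optical density · Controls – Enzyme-plus-DMSO low control, enzyme-free DMSO high control · Replication – singlicate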
eIF4H inh = inhibitors of RNA binding by human eIF4H. Q15056. eIF4H fluorescence polarization binding assay. inhibition, % at 35 µM. 290,000 tested, 0.94% active. AID 2012;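 further: calls also rest on retests at 20 µM and on dose response follow-up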
PABP FP inh = blocks human PABP binding to poly(A) RNA | 290,000 tested, 1% active | P11940 | fluorescence polarization | calls only at 35 µM;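 further: calls also rest on retests at 20 µM and on dose response follow-up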
MLLE-PAM2 inh = inhibitors of microRNA-mediated deadenylation, human PABP1 MLLE binding; 360,000 tested, 0.36% active; inhibition, % at 20 µM; GST-MLLE / FITC-PAM2 fluorescence polarization; in the data active means inhibition above about 35%, passing the limit was not always enough
VIM-2 inh = blocks Pseudomonas aeruginosa VIM-2 metallo-beta-lactamase; purified VIM-2, nitrocefin hydrolysis, epi-absorbance fluorescence; inhibition, % at 5.6 µM; 290,000 tested, 0.89% active; AID 1527;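 active means inhibition above the mean of all tested compounds plus 3 SD, cutoff set per screening run, cut at about 7.5% in these data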;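 further: red hydrolysis product quenches plate fluorescence so inhibitors raise well fluorescence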
Of the large screens only hits and unclear results are named; the others gave an inactive call. Unless noted, how the calls were made is not given here.

NC1=C(Br)C(=O)c2ncccc2C1=O	MLLE-PAM2 inh 39 (no result: IMP-1 inhibitor, eIF4H inh, PABP FP inh, VIM-2 inh)
C/C(=N\NC(=O)c1sccc1-n1cccc1)c1cccs1	none
CCOC(=O)CNc1c(-c2ccccc2)nc2ccc(Cl)cn12	none
O=C(COC(=O)c1ccccc1)NCc1ccco1	eIF4H inh 76, PABP FP inh active
O=C(CCCN1C(=O)/C(=C/c2cccc(Br)c2)SC1=S)N1CCOCC1	none
CCc1nc2ccc(C(=O)N3CCN(S(=O)(=O)CC)CC3)cn2c1N(CC)CCN(C)C	none (no result: IMP-1 inhibitor, eIF4H inh, PABP FP inh, VIM-2 inh)
Cc1ccc(OCC(=O)Nc2sc3c(c2C#N)CC(C)(C)NC3(C)C)cc1	none
O=C(COc1ccccc1)c1cn(CC(=O)N2CCOCC2)c2ccccc12	eIF4H inh 95, PABP FP inh active
Cc1cc(OCc2cc(C(=O)N3CCC(Oc4cccnc4)CC3)no2)cc(C)c1Cl	none
CC1(C(=O)NCC2CC2)Cc2c(-c3cccc(C(F)(F)F)c3)ccnc2O1 (stereo not drawn)	none (no result: IMP-1 inhibitor, eIF4H inh, PABP FP inh, VIM-2 inh)
CC(=O)C1=C(O)C(=O)N(C)C1c1ccccc1[N+](=O)[O-] (stereo not drawn)	MLLE-PAM2 inh 39.0
O=C(O)c1ccc(-c2ccc(/C=C3\NC(=O)N(Cc4ccc(Cl)cc4)C3=O)o2)cc1Cl	PABP FP inh active
CCCCc1nc2cc(C(=O)N3CCC(OCCOC)CC3)ccc2o1	none
O=S(=O)(c1ccc2c(c1)CCC2)N1CCNCC1	none (no result: IMP-1 inhibitor, eIF4H inh, PABP FP inh, VIM-2 inh)
Cc1nc2ccc(C(=O)OCC(=O)N(C)c3ccccc3)cc2nc1C	none (no result: IMP-1 inhibitor, eIF4H inh, PABP FP inh, VIM-2 inh)
CCCCCCc1cc2cc(C(=O)NC)c(=N)oc2cc1O	none
Cc1ccc(S(=O)(=O)N2C[C@H]3C(=O)C[C@@H](c4ccccc4)N(S(=O)(=O)c4cccc(C)c4)[C@H]3C[C@H]2c2ccccc2)cc1	none (no result: IMP-1 inhibitor, eIF4H inh, PABP FP inh, VIM-2 inh)
COc1ccc(C(=S)N2CCN(c3ccccc3Cl)CC2)cc1OC	MLLE-PAM2 inh 40
COc1ccc(C(=O)Cn2nnc(-c3ccccc3NC(=O)C3CCCCC3)n2)cc1	PABP FP inh active
CCNC(=O)C1(C)CCCN(C(=O)Cc2ccc(OC)c(OC)c2)C1 (stereo not drawn)	none (no result: IMP-1 inhibitor, eIF4H inh, PABP FP inh, VIM-2 inh)
COc1cc(CNCc2ccc(OC)cc2OC)cc(OC)c1	none
CNC(=O)/C(C#N)=C/c1c(N2CCCCCC2)nc2ccccn2c1=O	VIM-2 inh 8.1
CNc1ccc(S(=O)(=O)NCC(=O)OCC(=O)Nc2cccc(Cl)c2Cl)cc1[N+](=O)[O-]	none
COc1ccc2c(c1)c1nc3ccccc3nc1n2CC(=O)OC(C)C	PABP FP inh active
COc1ccc(NC(=O)CCS(=O)(=O)c2ccc(OC)cc2)cc1	none
COc1cccc2c1cc1c(=O)n(CC(=O)NC3CCCCC3)nc(C)n12	none
CN1CCN(C(=O)CCN2C(=O)/C(=C\c3ccc(F)cc3)SC2=S)CC1	none (no result: IMP-1 inhibitor, eIF4H inh, PABP FP inh, VIM-2 inh)
O=C(O)c1ccc(CNc2ccccc2C(=O)O)cc1	eIF4H inh 77, PABP FP inh active
Cc1cc(OC(C)C(=O)NCc2ccncc2)c2c(C)c(C)c(=O)oc2c1 (stereo not drawn)	VIM-2 inh 9.3
CC1CCCCC12NC(=O)N(CC(=O)Nc1ccc3[nH]c(=O)[nH]c3c1)C2=O (stereo not drawn)	none (no result: IMP-1 inhibitor, eIF4H inh, PABP FP inh, VIM-2 inh)
O=C1c2cccc3cccc(c23)C(=O)N1/N=C/c1ccc(O)cc1O	none
NC(=O)c1ccsc1NC(=O)CN1C(=O)NC2(CCCC2)C1=O	none (no result: IMP-1 inhibitor, eIF4H inh, PABP FP inh, VIM-2 inh)
COc1ccc(-c2nnc3sc(-c4ccco4)nn23)cc1OC	none
O=C(COc1ccc2c(-c3ccccc3)cc(=O)oc2c1)NCCCN1CCOCC1	none
CSCC(C)N1CCC(Oc2cccc(C(=O)NCc3ccccn3)c2)CC1 (stereo not drawn)	MLLE-PAM2 inh 43
Cc1ccc2c(c1)sc[n+]2Cc1ccccc1	MLLE-PAM2 inh 38
CN(C)CCCCOc1ccc(Br)cc1Cl	IMP-1 inhibitor 24.5
CCCCN(C=O)c1c(CC)nc2c(OCC(=O)N3CCOCC3)cccn12	none (no result: IMP-1 inhibitor, eIF4H inh, PABP FP inh, VIM-2 inh)
CC(=O)c1cccc(S(=O)(=O)NC2CCSc3ccccc32)c1 (stereo not drawn)	MLLE-PAM2 inh 47
Cc1ccc(C)c(N2CCN(C(=O)CCC(=O)Nc3nnc(C(F)(F)F)s3)CC2)c1	none
C=CCn1c(SCC(=O)N2CCOCC2)nc2scc(-c3ccco3)c2c1=O	eIF4H inh 66, PABP FP inh active
COc1ccc(-c2ccc3c(c2)[C@@H]2C[C@H](N(C)C(=O)C(C)(C)C)[C@H]([C@H](C)O)C(=O)N2CC3)cc1	none (no result: IMP-1 inhibitor, eIF4H inh, PABP FP inh, VIM-2 inh)
CC1OC23CCCCC2C(C#N)(C(=N)O3)C1(C#N)C#N (stereo not drawn)	none
O=C(O)[C@H](Cc1ccccc1)N1C(=O)c2c(Cl)c(Cl)c(Cl)c(Cl)c2C1=O	VIM-2 inh 8.5
Cc1ccc(S(=O)(=O)N(C)C)cc1NC(=O)C(C)N(C)CCOc1ccc(Cl)cc1 (stereo not drawn)	none
COc1cc(C(=S)N2CCN(c3ccccc3Cl)CC2)cc(O)c1O	MLLE-PAM2 inh 42
CCCn1cnc2sc(CC)cc2c1=O	eIF4H inh 58
Cc1cccc(C)c1NC(=O)CN(C)C(=O)c1cccc(S(=O)(=O)N2CCN(c3ccccc3)CC2)c1	PABP FP inh active
COc1ccccc1NC1=C(Cl)C(=O)N(C2CCCCC2)C1=O	none
CCOc1ccccc1NC(=O)CCS(=O)(=O)c1ccc(Br)cc1	IMP-1 inhibitor 18.1, eIF4H inh 84.5, PABP FP inh active
N#CC1=C2N=C(N)c3c(sc4c3CCCCC4)N2C2=C(C(=O)CCC2)C1c1ccccc1 (stereo not drawn)	none
O=[N+]([O-])c1ccccc1SN(Cc1ccccc1)c1ccccn1	eIF4H inh 58, PABP FP inh active
O=C(C1CC(c2cccc(Br)c2)=NO1)N1CCc2ccccc2C1 (stereo not drawn)	eIF4H inh 53.2
Cc1cc(C(=O)OCC(=O)N2CC(=O)Nc3ccccc32)c(C)n1-c1ccccc1	eIF4H inh 3.7, PABP FP inh active
CCOc1ccc(C(=O)OCC(=O)NCc2ccco2)cc1OCC	none
CCCCC(=O)Oc1c(S(=O)(=O)c2ccc(C)cc2)c(C)nn1C(C)(C)C	none
COc1ccc(/C=N/c2c(-c3ccco3)nc3ccccn23)cc1OC	eIF4H inh inconclusive, PABP FP inh inconclusive, MLLE-PAM2 inh 47
COc1ccc2c(C)cc(SCC(=O)N3CCOCC3)nc2c1	eIF4H inh 124, PABP FP inh active
COc1ccc(C(=O)N2CCC(n3nccc3NC(=O)C3CCOC3)CC2)cc1 (stereo not drawn)	none
Cc1nc2c(ccc3nc(NC(=O)C4CC4)sc32)s1	VIM-2 inh 8.6
CCOC(=O)c1c(-c2ccc(C)o2)csc1NC(=S)NC(=O)c1ccc(F)cc1	MLLE-PAM2 inh 46
CCCC(=O)NC1=C(Cl)C(=O)c2ccccc2C1=O	MLLE-PAM2 inh 42 (no result: IMP-1 inhibitor, eIF4H inh, PABP FP inh, VIM-2 inh)
